This is a sample that favours compounds with a hit; in the whole collection about 2.6% have one here.
NadD block – blocks S. aureus nicotinate mononucleotide adenylyltransferase; purified NadD enzyme, colorimetric absorbance read-out; inhibition, % at 20 µM; 360,000 compounds, 0.78% hits; AID 602399; in the data active = inhibition above about 26%
rCAG RNA binder – molecules binding r(CAG) RNA repeats; r(CAG) RNA repeat, TO-PRO-1 dye displacement fluorescence; inhibition, % at 3 µM; 370,000 compounds, 1.3% hits; AID 651821;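 active = inhibition above the plate cutoff, the mean of all test compounds on that plate plus 3 SD, cut at about 35% in these data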;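 note: 0% = DMSO alone and 100% = 100 µM mitoxantrone as full dye displacement; higher means more dye released from RNA so lower well fluorescence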
HCV core dimer – HCV core protein dimerization inhibition | inhibition, % at 5 µM | TR-FRET GST/Flag-core106 dimerization, 1536-well | 300,000 compounds, 0.33% hits;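 active = inhibition above the mean of all tested compounds plus 3 SD, set per screening campaign, cut at about 45% in these data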
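test system = GST/Flag-tagged HCV core106 proteins | probe or stimulus = Eu donor and XL665 acceptor anti-tag antibodies | times = compound-protein-antibody incubation 4 h at 22.5 °C | signal = TR-FRET, excitation 340 nm, emission 617 and 671 nm | measure = percent inhibition of core106 dimerization signal | controls = wells lacking GST-core106 and wells with excess unlabelled core106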
ABHD5 PLIN5 PPI – ABHD5-PLIN5 protein interaction inhibition. Split G. princeps luciferase complementation, luminescence, 4 h. AID 602281. 360,000 compounds, 0.78% hits. inhibition, % at 4 µM. Q00G26+Q8WTS1;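 active = inhibition above the mean inhibition across every tested compound plus 3 SD, cut at about 22% in these data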;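 note: 0% = DMSO only wells and the 100% control is not disclosed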
rCAG bind conf – r(CAG) RNA repeat binding, confirmation; TO-PRO-1 dye displacement fluorescence; shares compounds with rCAG RNA binder; 4,300 compounds, 70% hits; inhibition, % at 3 µM;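 active = inhibition above a per-plate cutoff, the mean inhibition of sample wells plus 3 SD, cut at about 35% in these data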;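 note: loss of TO-PRO-1 fluorescence as compound displaces dye from 1x1 AA loop RNA; 0% = DMSO only wells and 100% = 100 µM mitoxantrone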
DNA CAG counter – DNA CAG dye complex inhibition counter-screen | shares compounds with rCAG RNA binder | d(CAG) DNA oligo TO-PRO-1 dye displacement, fluorescence | inhibition, % at 3 µM | 4,300 compounds, 94% hits;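 active = inhibition above its plate's cutoff, the mean test-well inhibition plus 3 SD, cut at about 4.8% in these data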;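 note: 0% = DNA dye mix with DMSO and 100% = 100 µM mitoxantrone; hits displace the dye from DNA and so lower well fluorescence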
dCAG dye DR – DNA CAG dye complex inhibition, dose response counter-screen | DNA CAG/GTC duplex TO-PRO-1 dye displacement fluorescence | shares compounds with rCAG RNA binder | 250 compounds, 20% hits | AID 686960 | IC50, µM; in the data active = IC50 below about 10 µM
* marks the source's active call; other numbers are inactive results.

`O=C(Nc1ccc(Br)c2ccccc12)c1ccc2ccccc2c1O` gave NadD block 22, rCAG RNA binder 77*, HCV core dimer 46, ABHD5 PLIN5 PPI -5, rCAG bind conf 78* and DNA CAG counter 40*.
Screening CC(C)CNc1ccc2c(c1)OC[C@@H](CC(C)C)NS2(=O)=O returned rCAG RNA binder -1.
Screening C#Cc1ccc(NC(=O)C2(C)CCN2C(=O)CC(c2ccccc2)c2ccccc2)cc1 (configuration not stated) returned NadD block -13, rCAG RNA binder 6 and ABHD5 PLIN5 PPI -14.
COC(=O)C(C(=O)OC)c1ccccc1NS(=O)(=O)c1c(C)cc(C)cc1C was read as rCAG RNA binder 5 and ABHD5 PLIN5 PPI 2.
For COc1ccc(NC(=S)NNc2ccc(S(=O)(=O)Nc3ccccc3C(=O)O)cc2[N+](=O)[O-])cc1 the results were NadD block 0, rCAG RNA binder 97*, HCV core dimer -9, ABHD5 PLIN5 PPI -5, rCAG bind conf 88* and DNA CAG counter 61*.
`COc1ccccc1C1c2ccc3ccccc3c2Oc2ncn(CCN(C)C)c(=N)c21` (configuration not stated) gave NadD block -10, rCAG RNA binder 4, HCV core dimer -3 and ABHD5 PLIN5 PPI 22.
`Cc1cc(Oc2ccc(Cl)cc2)nc(-c2ccccn2)n1` gave NadD block 4, rCAG RNA binder 88*, HCV core dimer 2, ABHD5 PLIN5 PPI -4, rCAG bind conf 0 and DNA CAG counter -1.
`COc1ccc(OC)c(S(=O)(=O)N2CCCC(C(=O)N3CCN(Cc4ccccc4)CC3)C2)c1` (configuration not stated) gave rCAG RNA binder 1.
Screening COc1ccc(-n2c(SCC(=O)Nc3ccc(Cl)cc3)nc(O)c(Cc3ccccc3)c2=O)cc1 returned NadD block 3, rCAG RNA binder 62*, HCV core dimer 13, ABHD5 PLIN5 PPI 1, rCAG bind conf 54* and DNA CAG counter 20*.
For O=C(NC1CCCCN(Cc2cccc(Cl)c2)C1=O)c1cccs1 (configuration not stated) the results were rCAG RNA binder 2.
`Cc1onc(-c2c(F)cccc2Cl)c1C(=O)Nc1ccc(S(=O)(=O)N2CCOCC2)cc1` gave NadD block -5, rCAG RNA binder 3 and ABHD5 PLIN5 PPI -3.
Screening COc1cccc(C(=O)n2ccc3ccc(-c4ccc5ccn(Cc6ccccc6)c5c4)cc32)c1 returned rCAG RNA binder 16.
Screening CC(C)(C)c1ccc(S(=O)(=O)NC(=O)C2(C)CCN2C(=O)Cc2cccs2)cc1 (configuration not stated) returned NadD block 2, rCAG RNA binder 3 and ABHD5 PLIN5 PPI 4.
For C[C@@H]1CN([C@@H](C)CO)C(=O)c2ccccc2-c2ccccc2CO[C@@H]1CN(C)Cc1ccc(Cl)c(Cl)c1 the results were rCAG RNA binder 7.
For CCCN1CC=C2C(C#N)=C(N)C(C#N)(C#N)C(c3cccc(OC)c3OC)C2C1 (configuration not stated) the results were NadD block -2, rCAG RNA binder -20, HCV core dimer -3 and ABHD5 PLIN5 PPI 3.
For Cc1nc2ccccc2c(=O)n1/N=C/c1ccc(O)c(O)c1O the results were NadD block 33*, rCAG RNA binder 44*, HCV core dimer 0, ABHD5 PLIN5 PPI -15, rCAG bind conf 51* and DNA CAG counter 19*.
`O=C(O)c1cc(Cl)c(Cl)cc1C(=O)N(Cc1ccccc1)Cc1ccccc1` gave NadD block 10, rCAG RNA binder 37*, HCV core dimer 14, ABHD5 PLIN5 PPI 8, rCAG bind conf 45* and DNA CAG counter 12*.
Screening CCOC(=O)c1sc(NS(=O)(=O)c2cc(C)ccc2C)nc1C returned NadD block 7, rCAG RNA binder 44*, HCV core dimer 10, ABHD5 PLIN5 PPI -8, rCAG bind conf 32 and DNA CAG counter 7.7*.
Screening O=C(COC(=O)c1cccc(NS(=O)(=O)c2ccc(F)c(F)c2)c1)NC(=O)NC1CCCC1 returned NadD block -9, rCAG RNA binder 36*, HCV core dimer 5, ABHD5 PLIN5 PPI 2, rCAG bind conf 26 and DNA CAG counter 5.0*.
`Cc1ccc(NC(=O)COc2ccc(N(C)S(=O)(=O)c3ccc(F)cc3)cc2)cc1` gave NadD block -4, rCAG RNA binder 2 and ABHD5 PLIN5 PPI -6.
For Cc1ccc([C@@H]2CC=C(C(=O)O)[C@H](c3ccc(Br)cc3)N2S(=O)(=O)c2ccccc2C)cc1 the results were NadD block 11, rCAG RNA binder 86*, ABHD5 PLIN5 PPI -6, rCAG bind conf 81* and DNA CAG counter 48*.
For CCOC(=O)C1Nc2ccc(C)cc2C2C=CCC12 (configuration not stated) the results were NadD block 0, rCAG RNA binder 33, HCV core dimer 38 and ABHD5 PLIN5 PPI 11.
`COc1ccc(/C=C/C(=O)c2cc(Cl)cc(Cl)c2O)c(OC)c1` gave NadD block -1, rCAG RNA binder 2, HCV core dimer 2 and ABHD5 PLIN5 PPI 0.
Screening OC(c1ccc(-c2ccccc2)cc1)c1ncc(-c2ccc(C(F)(F)F)cc2)[nH]1 (configuration not stated) returned NadD block 6, rCAG RNA binder 6 and ABHD5 PLIN5 PPI -18.
CN1CCS/C1=C/C=C1\SC(=S)N(CC(=O)O)C1=O was read as NadD block -2, rCAG RNA binder -354, HCV core dimer -15 and ABHD5 PLIN5 PPI 10.
For COc1ccc(/C=N/NC(=O)c2[nH]c3ccc(C)cc3c2-c2ccccc2)c(C(=O)O)c1OC the results were NadD block 6, rCAG RNA binder 39*, HCV core dimer -1, ABHD5 PLIN5 PPI -2, rCAG bind conf 46* and DNA CAG counter 15*.
`O=C1[C@@H](CCc2ccccc2)[C@@H]2c3cc4ccccc4cc3C=NN2[C@@H]2c3cc4ccccc4cc3C=NN12` gave rCAG RNA binder 6.
`COc1cccc(NC(=O)CSc2ncnc3c2oc2ccccc23)c1` gave NadD block -1, rCAG RNA binder 2, HCV core dimer -1 and ABHD5 PLIN5 PPI 0.
`O=[N+]([O-])c1cc(S(=O)(=O)N2CCCCCC2)ccc1Cl` gave NadD block -2, rCAG RNA binder -4 and ABHD5 PLIN5 PPI -4.
O=C(NN=C1CCN(Cc2ccccc2)CC1)c1cc2ccccc2cc1O was read as NadD block 42*, rCAG RNA binder 52*, HCV core dimer 37, ABHD5 PLIN5 PPI 3, rCAG bind conf 57* and DNA CAG counter 30*.
`O=C(COc1ncnc2scc(-c3ccc(F)cc3)c12)NCc1ccco1` gave NadD block 2, rCAG RNA binder 5, HCV core dimer 17 and ABHD5 PLIN5 PPI 10.

Source: PubChem BioAssay (several laboratories)
